Source: PubChem BioAssay (Broad Institute)
ERAP1 HTS inh: ERAP1 (human) enzyme inhibition | inhibition, % at 10.7 µM | AID 652197 | 0.15% of 340,000 active | recombinant ERAP1, Leu-AMC fluorescence, 60 min | Q9NZ08;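 active means mean replicate inhibition of at least 30%, or all replicates individually reaching that 30% level; inactive means mean below 30% and not every replicate reaching it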;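 further: 0% = neutral control wells and 100% = L-leucinethiol positive control wells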
rRNA inh HTS: inhibitors of bacterial rRNA selective over humanized ribosomes. E. coli WT GFP vs humanized-ribosome RFP mutants, fluorescence, 24 h; stronger effect = lower value; DMSO median 0, no signal -100. GFP signal change (wild-type ribosome), % (concentration not given with the values). 1.6% of 350,000 active;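 active means significant combined selectivity score with lowered wild-type GFP, culture density cut under 30%, mutant RFP and density less affected; inactive means any of these conditions unmet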
Cneo AK release: Cryptococcus neoformans lysis via adenylate kinase release; C. neoformans lysis, adenylate kinase release luminescence, 4 h; normalised: neutral wells 0, clomiphene wells 100; 0.2% of 360,000 active; AID 651654; lysis activity, % at 15 µM;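 active means mean lysis activity across replicates of at least 80%, whatever share of replicates individually reach that level; inactive means mean lysis activity below 80%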
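Material – Cryptococcus neoformans yeast cells · Quantity – 5 × 10^6 yeast cells/mL · Buffer or medium – YPD medium · Compound – single dose · Timing – 4 h static compound exposure, 37 °C, read 1 h post-reagent · Signal – adenylate kinase release luminescence · Read-out basis – lysis from increased AK signal · Benchmarks – Clomiphene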
PGC1a acetyl inh: PGC1a acetylation modulation, inhibitor mode; U2OS PGC1a acetylation, AlphaScreen anti-acetyl-lysine; with virally co-expressed GCN5 acetyltransferase; inhibition, % at 15.6 µM; 0.17% of 350,000 active; AID 651687;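 active means every replicate shows inhibition of at least 40%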;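 further: 0% = neutral control wells and 100% = positive control wells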
FGF22 binding: binders of recombinant human FGF22 by thermal shift; Q9HCT0; SYPRO orange fluorescence; percent of sucrose octasulfate shift, DMSO zero; activity (Tm shift, normalised), % at 9.99 µM; 1.5% of 340,000 active;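 active means mean Tm shift, scaled 0 neutral to 100 positive control, at about 1.3% or above, every replicate too, limit read from the data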
HIV Env fusion: blocks HIV Env-driven cell-cell fusion | HeLa-JRFL Env/CEM21 cell fusion, luciferase | inhibition, % at 12.3 µM | 1.1% of 360,000 active | AID 651610;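 active means mean replicate inhibition score of at least 50 and every replicate individually at or above 50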;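 further: 0% = plate neutral controls and 100% = maraviroc near 300 nM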
An asterisk follows results filed as active; ? = inconclusive; . = not tested or not shown; [ ] = another dose, or the depositor's remark. The list is not random: actives were taken first. Their share in the collection is about 3.5%.

SMILES	ERAP1 HTS inh	rRNA inh HTS	Cneo AK release	PGC1a acetyl inh	FGF22 binding	HIV Env fusion
CC(C)[C@H](NC(=O)c1ccco1)C(=O)NCc1ccccc1	-3.5	-5.2	-8.9	.	41.0	-0.8
CCOCCCNC(=S)N1CCN(c2nc(-c3ccccc3)cs2)CC1	1.6	-19.7	0.8	-5.3	-0.1	36.1
Cc1cc(NC(=O)COn2nnc3ccc(S(C)(=O)=O)cc32)ccc1Br	4.2	-10.7	.	-22.6	0.0	5.5
O=C(COC(=O)c1n[nH]c2ccccc12)c1cccc(Br)c1	2.9	-38.2*	6.8	-2.6	-0.1	.
CC(NC(=O)COC(=O)/C=C/c1ccc(Cl)cc1)c1ccccc1 (stereo unspecified)	2.6	6.8	4.9	.	43.5*	27.6
CCC1=NN2C(=N)/C(=C/c3cc(C)n(Cc4ccccc4)c3C)C(=O)N=C2S1	.	-27.8	.	.	-0.1	3.2
CCc1nnc(NC(=O)CCC(=O)Nc2ccc(Cl)cc2)s1	-2.2	7.2	.	.	43.2*	-2.3
C[C@H]1CNC(=O)c2c(C(=O)Nc3ccc(CNC(=O)OC(C)(C)C)cc3)ncn21	3.2	-24.8*	-0.8	.	0.2	?
O=C1CSC(c2cccc([N+](=O)[O-])c2)N1c1ccc(O)cc1 (stereo unspecified)	-6.2	17.4	.	1.6	-0.2	12.4
COc1cccc(CN(Cc2ccco2)S(=O)(=O)c2ccc(S(=O)(=O)NCc3ccccc3)cc2)c1OC	.	.	0.3	-20.8	.	?
O=C(N/N=C/c1ccc[nH]1)c1cc(-c2ccc(Cl)cc2)nc2ccccc12	0.2	-38.5*	.	8.8	41.2	-4.8
CCCN(CC1CC1)C(=O)CSc1ncnc2sc(C)c(C)c12	.	.	-1.5	-11.3	.	68.6*
COc1ccccc1C(=O)NNC(=O)c1ccccc1F	4.1	16.8	0.3	2.9	43.7*	-7.8
Cc1nnc(Nc2ccc(C(=O)O)cc2)[nH]c1=O	-98.2	6.0	.	1.6	.	13.4
CC(C)(CO)NC(=O)c1ccc2c(c1)C(=O)c1ccccc1-2	-0.4	-6.0	-1.5	4.5	0.2	-0.9
O=C(O)C(Cc1c[nH]c2ccccc12)NS(=O)(=O)c1ccc(Cl)cc1 (stereo unspecified)	1.8	19.9	-0.9	-2.8	43.5*	-7.5
C[C@@H]1CN([C@@H](C)CO)C(=O)c2cc(C3=CCCC3)cnc2O[C@@H]1CN(C)Cc1ccc(C(=O)O)cc1	1.4	-0.7	-3.8	12.3	-0.3	59.8*[16.7 µM]
O=C(N[C@H]1CC[C@@H](CCNS(=O)(=O)c2ccc(F)cc2)O[C@H]1CO)C1CCC1	-1.3	-0.8	-0.2	-0.3	0.1	-3.6[16.7 µM]
CCOC(=O)CCc1c(C)n[nH]c1C	2.5	.	.	.	43.0*	7.9
COc1ccc(C(CNC(=O)C(C)Sc2ccccc2)N2CCOCC2)cc1 (stereo unspecified)	-1.9	5.7	-2.3	2.2	0.4	5.8
COc1ccccc1N1CCN(CC(=O)NC(=O)NCc2ccccc2)CC1	1.9	8.9	-0.7	-6.7	43.2*	39.7
CC(=O)N1CCOc2ccc(S(=O)(=O)N3CCC(C(=O)NCc4ccc(F)cc4)CC3)cc21	0.1	3.5	2.4	2.2	0.0	-4.8
CCCNC(=O)N1CC2(CN(C(=O)C3CCCC3)C2)c2c([nH]c3cc(OC)ccc23)[C@H]1CO	-1.2	-2.0	.	.	-0.2	.
O=C(CC1C(=O)NCCN1Cc1ccc(-c2ccccc2)cc1)NCC1CC1 (stereo unspecified)	-0.5	-2.5	.	-2.9	43.8*	6.1
COc1ccc(-n2nnnc2SCC(=O)N(C)C2CCS(=O)(=O)C2)cc1 (stereo unspecified)	4.2	6.0	.	.	43.3*	-1.5
SMILES	ERAP1 HTS inh	rRNA inh HTS	Cneo AK release	PGC1a acetyl inh	FGF22 binding	HIV Env fusion
CCNC(=O)C[C@H]1CC[C@@H](NC(=O)NC2CCCCC2)[C@H](CO)O1	2.6	3.8	97.0*	2.0	-0.4	1.4[16.7 µM]
COC(=O)C1(Cc2ccccc2)NC(c2ccc(F)cc2)C2C(=O)N(C)C(=O)C21 (stereo unspecified)	.	.	-0.2	-12.2	.	.
COc1ccc(NS(=O)(=O)c2cc(NC(=O)c3cnccn3)ccc2N2CCCC2)cc1	2.6	0.6	0.7	-17.4	0.9	8.5
COCCn1c(-c2ccc(Cl)cc2)cnc1SCC(=O)NCCc1ccc(OC)c(OC)c1	1.5	-21.6*	.	.	0.3	2.3
Cc1ccc(NC(C)C(=O)N/N=C/c2ccc([N+](=O)[O-])s2)cc1 (stereo unspecified)	-1.4	-21.7*	-4.2	3.9	0.0	14.8
CS(=O)(=O)N1N=C(c2ccco2)CC1c1ccc(Br)cc1 (stereo unspecified)	0.1	.	.	.	43.5*	-20.1
CCC(C)C(=O)Nc1ccc([N+](=O)[O-])cc1OC (stereo unspecified)	4.6	6.9	-0.3	8.9	43.0*	-14.2
Nc1nc(Nc2ccc(Cl)cc2)n[nH]1	.	.	0.9	15.6	.	.
COc1ccccc1C1OCC(C)([N+](=O)[O-])CO1 (stereo unspecified)	-7.4	7.3	-1.5	1.6	-0.1	-2.0
C[C@@H]1CN([C@@H](C)CO)C(=O)c2cc(C#CC3(O)CCCC3)cnc2O[C@@H]1CN(C)Cc1cccnc1	3.9	3.6	.	.	-0.3	-22.7[16.7 µM]
CCOc1cccc(C(=O)Nc2cccc(NC(=O)c3ccco3)c2)c1	-1.1	-9.3	10.3	8.8	1.5*	9.9
O=c1c(Cc2ccc(F)cc2)c(O)ccn1CCc1cnc[nH]1	5.5	0.5	.	0.5	43.4*	-8.9
CC1(C)CN=C(c2ccccc2)NC1	1.2	1.7	0.5	-3.5	43.4*	-78.3
Cc1ccc(-c2csc(NCCn3c(-c4ccncc4)nc4cc(C(F)(F)F)ccc43)n2)cc1	9.3	9.9	-1.8	0.4	0.2	4.0
COc1ccc(N(CC(=O)NCCc2ccccc2)C(=O)CCC(=O)Nc2nccs2)cc1	-3.4	1.3	0.4	2.8	0.0	1.3
O=C(O)CCSc1nnc(-c2ccc3c(c2)OCO3)o1	.	.	-0.2	3.4	.	69.1*
CCOC(=O)[C@H]1[C@H]2COc3ccc(OC)cc3[C@@H]2N2C(=O)CN(Cc3ccc(F)cc3)C(=O)[C@@]12C	0.6	-1.9	1.6	-6.3	-0.1	-36.8
O=C(CSC1CN(C(c2ccccc2)c2ccccc2)C1)N/N=C/c1ccc(Cl)cc1Cl	4.5	16.8	.	.	0.2	65.0*
CCOc1ccc(S(=O)(=O)Nc2cccc(C)c2)c2cccnc12	-2.2	4.7	.	-16.5	43.0*	10.8
C[C@@H]1CN([C@@H](C)CO)S(=O)(=O)c2ccc(-c3ccc(C(=O)N(C)C)cc3)cc2O[C@@H]1CN(C)Cc1ccc2c(c1)OCO2	3.2	3.2	1.5	-29.2	0.1	-37.3[16.7 µM]
